Experimental data from ChEMBL document CHEMBL2146464, “Structure-activity relationship study of nitrosopyrimidines acting as antifungal agents” (Bioorg Med Chem, 2012).
Calls of active or inactive are those of the source.

Columns and labels:
Assay type in all cases: functional, organism-based
[1] = system: Candida albicans; experiment: Antifungal activity against Candida albicans ATCC 10231 at 0.98 to 250 ug/mL after 48 hrs by NCCLS broth microdilution method
How it was run: (§1)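 Yeast MIC by NCCLS M27-A3 broth microdilution in RPMI-1640 buffered to pH 7.0 with MOPS. Twofold dilutions of 250–0.98 µg/mL, final DMSO ≤1%. Inoculum 1–5 × 10³ CFU/mL. Incubated at 30 °C in a moist dark chamber. Read visually at 48 h. MIC100 is the lowest concentration with no visible growth versus drug-free control.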

[2] = system: Cryptococcus neoformans; experiment: Antifungal activity against Cryptococcus neoformans ATCC 32264 at 0.98 to 250 ug/mL after 48 hrs by NCCLS broth microdilution method; how it was run: as §1
[3] = system: Nannizzia gypsea; experiment: Antifungal activity against Microsporum gypseum CCC 115 at 0.98 to 250 ug/mL by NCCLS broth microdilution method
How it was run: (§2)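 MIC by broth microdilution per NCCLS M27-A3/M38-A2 in RPMI-1640 buffered to pH 7.0 with MOPS. Twofold dilutions from 250–0.98 µg/mL, final DMSO ≤1%. Inoculum 1–5 × 10³ CFU/mL. Incubated in a moist dark chamber, 30 °C for Aspergillus and 28–30 °C for dermatophytes. Read visually when control growth allowed. Endpoint is the lowest concentration giving total inhibition of visible growth (MIC100).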

[4] = system: Aspergillus fumigatus; experiment: Antifungal activity against Aspergillus fumigatus ATCC 26934 at 0.98 to 250 ug/mL by NCCLS broth microdilution method; how it was run: as §2
[5] = system: Aspergillus flavus; experiment: Antifungal activity against Aspergillus flavus ATCC 9170 at 0.98 to 250 ug/mL by NCCLS broth microdilution method; how it was run: as §2
[6] = system: Trichophyton rubrum; experiment: Antifungal activity against Trichophyton rubrum CCC 110 at 0.98 to 250 ug/mL by NCCLS broth microdilution method; how it was run: as §2
[7] = system: Trichophyton mentagrophytes; experiment: Antifungal activity against Trichophyton mentagrophytes ATCC 9972 at 0.98 to 250 ug/mL by NCCLS broth microdilution method; how it was run: as §2
[8] = system: Aspergillus niger; experiment: Antifungal activity against Aspergillus niger ATCC 9029 at 0.98 to 250 ug/mL by NCCLS broth microdilution method; how it was run: as §2
[9] = system: Candida tropicalis; experiment: Antifungal activity against Candida tropicalis at 0.98 to 250 ug/mL after 48 hrs by NCCLS broth microdilution method; how it was run: as §1

Measured: Activity

Nc1nc(NC23CC4CC(CC(C4)C2)C3)c(N=O)c(=O)[nH]1
inactive: [1] | [2] | [3] | [4] | [5] | [6] | [7] | [8] | [9]

COc1nc(N)c(N=O)c(N2CCCC2)n1
inactive: [1] | [2] | [3] | [4] | [5] | [6] | [7] | [8] | [9]

COc1nc(NCCOC(C)=O)nc(Nc2ccccc2)c1N=O
inactive: [1] | [2] | [3] | [4] | [5] | [6] | [7] | [8] | [9]

COc1nc(NCCO)nc(Nc2ccccc2)c1N=O
inactive: [1] | [2] | [3] | [4] | [5] | [6] | [7] | [8] | [9]

Nc1nc(OCC2CCCCC2)c(N=O)c(OCC2CCCCC2)n1
inactive: [1] | [2] | [3] | [4] | [5] | [6] | [7] | [8] | [9]

CCOC(=O)C(Cc1ccccc1)Nc1nc(N)nc(OC)c1N=O (stereo not given)
inactive: [1] | [2] | [3] | [4] | [5] | [6] | [7] | [8] | [9]

CC(C)Nc1nc(N)nc(Nc2cccc(Cl)c2)c1N=O
inactive: [1] | [2] | [3] | [4] | [5] | [6] | [7] | [8] | [9]

CNc1nc(N)nc(NCc2ccccc2)c1N=O
inactive: [1] | [2] | [3] | [4] | [5] | [6] | [7] | [8] | [9]

COc1nc(N)nc(NCCO)c1N=O
inactive: [1] | [2] | [3] | [4] | [5] | [6] | [7] | [8] | [9]

Nc1nc2c(c(OCC3CCCCC3)n1)NC(=O)[C@H](Cc1ccccc1)N2
inactive: [1] | [2] | [3] | [4] | [5] | [6] | [7] | [8] | [9]

Nc1nc(NCc2ccccc2)c(N=O)c(NCc2ccccc2)n1
inactive: [1] | [2] | [3] | [4] | [5] | [6] | [7] | [8] | [9]

COc1nc(N)nc(NC23CC4CC(CC(C4)C2)C3)c1N=O
inactive: [1] | [2] | [3] | [4] | [5] | [6] | [7] | [8] | [9]

CCOC(=O)CCNc1nc(N)nc(Nc2ccccc2)c1N=O
inactive: [1] | [2] | [3] | [4] | [5] | [6] | [7] | [8] | [9]

Nc1nc(NC2CCCCC2)c(N=O)c(N2CCCCCCCC2)n1
inactive: [1] | [2] | [3] | [4] | [5] | [6] | [7] | [8] | [9]

C[C@@H]1Nc2nc(N)nc(OCC3CCCCC3)c2NC1=O
inactive: [1] | [2] | [3] | [4] | [5] | [6] | [7] | [8] | [9]

CCC(C)C(Nc1nc(N)[nH]c(=O)c1N=O)C(=O)O (stereo not given)
inactive: [1] | [2] | [3] | [4] | [5] | [6] | [7] | [8] | [9]

COc1nc(N)nc2c1NC(=O)[C@H](Cc1ccccc1)N2
inactive: [1] | [2] | [3] | [4] | [5] | [6] | [7] | [8] | [9]

Nc1nc(NC(CO)C(=O)O)c(N=O)c(=O)[nH]1 (stereo not given)
inactive: [1] | [2] | [3] | [4] | [5] | [6] | [7] | [8] | [9]

COc1nc(N)nc(NCCOCCO)c1N=O
inactive: [1] | [2] | [3] | [4] | [5] | [6] | [7] | [8] | [9]

CCOC(=O)CCNc1nc(N)nc(OC)c1N=O
inactive: [1] | [2] | [3] | [4] | [5] | [6] | [7] | [8] | [9]

CC(C)Nc1nc(N)nc(NCc2ccccc2)c1N=O
inactive: [1] | [2] | [3] | [4] | [5] | [6] | [7] | [8] | [9]

COc1nc(N)nc2c1nnn2C12CC3CC(CC(C3)C1)C2
inactive: [1] | [2] | [3] | [4] | [5] | [6] | [7] | [8] | [9]

COc1nc(NCCOC(C)=O)nc(Nc2cccc(Cl)c2)c1N=O
inactive: [1] | [2] | [3] | [4] | [5] | [6] | [7] | [8] | [9]

CCCCNc1nc(N)nc(Nc2ccccc2)c1N=O
inactive: [1] | [2] | [3] | [4] | [5] | [6] | [7] | [8] | [9]

COc1nc(N)nc(OC)c1N=O
inactive: [1] | [2] | [3] | [4] | [5] | [6] | [7] | [8] | [9]
